test system: Liver microsome; experiment: Retention time in Sprague-Dawley rat liver microsomes treated with 100 uM cinobufagin at 37 degC after 30 mins by UFLC-DAD-ESI-MS analysis; format: ADME; settings: 0.5 h
Procedure, shortened: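 Male Sprague-Dawley rat microsomes (0.3 mg/ml) were incubated with CB (100 µM) at 37°C for 30 min, with and without NADPH-generating system. Separation was on an ODS column at 40°C using an acetonitrile/0.5% formic acid water gradient at 0.4 ml/min, with DAD detection at 294 nm plus ESI-MS.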

How did the Retention_time turn out when `CC(=O)O[C@H]1[C@H]2O[C@]23[C@@H]2CC[C@@H]4C[C@H](O)CC[C@]4(C)[C@H]2CC[C@]3(C)[C@H]1c1ccc(=O)oc1` was run?
Its Retention_time is 10.59 min.

With `C[C@]12CC[C@@H](O)C[C@H]1CC[C@@H]1[C@@H]2CC[C@]2(C)[C@@H](c3ccc(=O)oc3)[C@@H](O)[C@H]3O[C@]132` as the compound, how does the Retention_time read?
Its Retention_time is 8.32 min.

`C[C@]12CC[C@H](O)C[C@H]1CC[C@@H]1[C@@H]2CC[C@]2(C)[C@@H](c3ccc(=O)oc3)[C@@H](O)[C@H]3O[C@]132` [DESACETYLCINOBUFAGIN] was tested. Which Retention_time did it give?
The Retention_time was 6.95 min.

Source: ChEMBL document CHEMBL3526081 (Drug Metab Dispos, 2011)
